The text below walks through data of ChEMBL document CHEMBL4033616, “Identification of spirobisnaphthalene derivatives with anti-tumor activities from the endophytic fungus Rhytidhysteron rufulum AS21B” (Bioorg Med Chem, 2017).

Test [1] deals with NCI-H1975. Briefly: Cytotoxicity against human NCI-H1975 cells assessed as decrease in cell viability after 72 hrs by CellTiter-Glo assay. It is filed as functional, cell-based. The note with it: NCI-H1975, 72 h. An outline of the steps: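 NSCLC H1975 cells grown to exponential phase in RPMI 1640 with 10% (v/v) fetal calf serum, humidified 5% CO2. Seeded cells were exposed to compounds at the indicated concentrations for 72 h at 37 °C. Viability was read as the ATP level in living cells (CellTiter-Glo).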
For orientation: Cellular ATP, detected with luciferase, serves as a proxy for viable cell number.

The subject of test [2] is Ramos. Briefly: Cytotoxicity against human Ramos cells assessed as decrease in cell viability after 24 hrs by CellTiter-Glo assay. It is filed as functional, cell-based. An outline of the steps: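 Human lymphoma Ramos cells, expanded to exponential growth in RPMI 1640 plus 10% (v/v) fetal calf serum under humidified 5% CO2. Seeded cells were treated with compounds at the indicated concentrations, 37 °C, 24 h. Viability was measured from the cellular ATP level with the CellTiter-Glo kit.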

The structures appear in SMILES notation.

`CO[C@@H]1CC(=O)C2=CCCC3(Oc4cccc5cccc(c45)O3)[C@@H]2[C@@H]1O`: the values for the IC50 in test [1] and in test [2] were 10.2 µM and 0.461 µM, respectively.

Regarding `O=C1C=C[C@@H](O)[C@@H]2C1=CCCC21Oc2cccc3cccc(c23)O1`, the IC50 (commonly the midpoint of a concentration-inhibition curve) in test [1] came out at 1.17 µM; in test [2] it was 0.048 µM.

Consider `O=C1C2=CCCC3(Oc4cccc5cccc(c45)O3)[C@@H]2[C@H](O)[C@@H]2O[C@H]12`, for which the figures for the IC50 in test [1] and in test [2] were 7.3 µM and 18 µM, respectively.

For `O=C1C=C[C@]2(Oc3cccc4c(O)ccc(c34)O2)c2ccccc21`, the IC50 in test [1] is above 100 µM; in test [2], 15 µM.

`O=C1CC[C@]23Oc4ccc(O)c5c4[C@@](C=CC5=O)(Oc4cccc1c42)O3`: the IC50 in test [1] was above 100 µM; in test [2], 82.9 µM.

As for `CC(=O)O[C@@H]1C=CC(=O)C2=CCCC3(Oc4cccc5cccc(c45)O3)[C@@H]21`, the values for the IC50 in test [1] and in test [2] were 0.252 µM and 0.018 µM, respectively.

For `CO[C@H]1CCC2(Oc3cccc4cccc(c34)O2)C2=C1C(=O)C=CC2=O`, the IC50 is above 100 µM in test [1] and 31.7 µM in test [2].

Consider `O[C@H]1[C@@H]2[C@H]([C@@H](O)CCC23Oc2cccc4cccc(c24)O3)[C@@H](O)C[C@@H]1O`, for which the IC50 in test [1] and in test [2] was above 100 µM throughout.

As for `Oc1cccc2c1[C@@H](O)CCC21Oc2cccc3cccc(c23)O1`, the IC50 in test [1] and in test [2] was above 100 µM throughout.

Regarding `O=C1CCC(O)c2cccc(O)c21` (stereo unspecified) [4,8-DIHYDROXY-1-TETRALONE], the IC50 in test [1] came to 50 µM; in test [2], 23.1 µM.

Regarding `CN(C)C/C=C/C(=O)Nc1cc2c(Nc3ccc(F)c(Cl)c3)ncnc2cc1O[C@H]1CCOC1` [AFATINIB], the IC50 in test [1] worked out at 1.97 µM.

Take `C=CC(=O)N1CCC[C@@H](n2nc(-c3ccc(Oc4ccccc4)cc3)c3c(N)ncnc32)C1` [IBRUTINIB]: the IC50 in test [2] amounted to 28.7 µM.

With `O=C1CCC2(Oc3cccc4cccc(c34)O2)c2cccc(O)c21` [PALMARUMYCIN CP2], the IC50 in test [1] was above 100 µM; in test [2] it was 18 µM.

`O=C1CCC2(Oc3cccc4cccc(c34)O2)c2c(O)ccc(O)c21` [PALMARUMYCIN CP17]: the results for the IC50 in test [1] and in test [2] were above 100 µM and 33.1 µM, respectively.
